# Measured values pooled from the literature.
# OfChi-h: Chitinase (OfChi-h, Ostrinia furnacalis, UniProt Q4AE59)
# WDR5: WD repeat-containing protein 5 (WDR5, Homo sapiens, UniProt P61964)
# HDAC7: Histone deacetylase 7 (HDAC7, Homo sapiens, UniProt Q8WUI4)
SMILES,target,effect on,action,method,tested at,endpoint,result
CC(C)OC(=O)CNc1cccc(CN(Cc2ccc(-n3cccn3)cc2)S(=O)(=O)c2cccnc2)n1,"Beta-2 adrenergic receptor (ADRB2, Homo sapiens, UniProt P07550)",ligand displacement,,radioligand,10 µM,inhibition,2%
COc1cc(-c2cncc3c2CN(C)Cc2cc(N4CCNCC4)ccc2-3)cc(OC)c1OC,"G protein-coupled receptor kinase 6 (GRK6, Homo sapiens, UniProt P43250)",enzyme activity,inhibitor,,1 µM,remaining activity,112%
O=C(Cn1cc(C=CC(=O)c2ccc(F)cc2)nn1)Nc1nc(-c2ccccc2)cs1,"72 kDa type IV collagenase (MMP2, Homo sapiens, UniProt P08253)",enzyme activity,inhibitor,,0.5 µM,inhibition,40.6%
CN(C)c1nc(NCc2cccc(C(F)(F)F)c2)c(/N=N/c2ccc(Cl)cc2)c(N(C)C)n1,OfChi-h,enzyme activity,inhibitor,fluorescence,1 µM,inhibition,91.9%
C=CS(=O)(=O)c1ccc(Nc2nc(OCC3CCCCC3)c3nc[nH]c3n2)cc1,"Gasdermin-D (GSDMD, Homo sapiens, UniProt P57764)",binding,,BLI,,koff,0.0439 s⁻¹
C[C@@H]1CN(c2ccc(-c3cc(C(=O)NCCOCCOCCOCCOCCNC(=O)/C=C/c4[nH]cc(C(=O)N[C@@H](CC(N)=O)c5ccc(F)c(Cl)c5)c4-c4ccc(Cl)cc4F)ccc3F)cc2NC(=O)c2c[nH]c(=O)cc2C(F)(F)F)C[C@H](C)N1C,WDR5,thermal stability,,DSF,5.5 µM,ΔTm,10.6 °C
Cc1cc([C@@H](C)Nc2ccccc2C(=O)O)c2nc(N3CCC(F)(F)CC3)c(C#N)c(=O)n2c1,"Protein kinase C epsilon type (PRKCE, Homo sapiens, UniProt Q02156)",binding,,competition with immobilised ligand,1 µM,remaining binding,100%
CNc1ncc2c(/C=C/C(=O)N3CCC(OC)CC3)nn(Cc3cccc(C(F)(F)F)c3)c2n1,"Bone morphogenetic protein receptor type-1A (BMPR1A, Homo sapiens, UniProt P36894)",enzyme activity,inhibitor,radiometric,1 µM,remaining activity,93%
CCCCc1ccc(CNc2nc(N(C)C)nc(N(C)C)c2/N=N/c2ccc(Cl)cc2)cc1,OfChi-h,enzyme activity,inhibitor,fluorescence,1 µM,inhibition,91.9%
O=C(NO)c1cncc(OS(=O)(=O)Oc2ccc3ccccc3c2)c1,HDAC7,enzyme activity,inhibitor,fluorescence,10 µM,inhibition,46%
C=CC(=O)N1CCC(COCC(=O)N2CCN(c3nc(-c4cnc(N)nc4C(F)F)nc(N4CCOC[C@@H]4C)n3)CC2)CC1,"Cyclin-dependent kinase-like 3 (CDKL3, Homo sapiens, UniProt Q8IVW4)",binding,,competition with immobilised ligand,1 µM,remaining binding,100%
C[C@@H]1CN(c2ccc(-c3cc(C(=O)NCCOCCOCCOCCOCCOCCOCCOCCOCCOCCNC(=O)/C=C/c4[nH]cc(C(=O)N[C@@H](CC(N)=O)c5ccc(F)c(Cl)c5)c4-c4ccc(Cl)cc4F)ccc3F)cc2NC(=O)c2c[nH]c(=O)cc2C(F)(F)F)C[C@H](C)N1C,WDR5,thermal stability,,DSF,5.5 µM,ΔTm,8.9 °C
O=C(NO)c1cncc(OS(=O)(=O)Oc2ccc(C(F)(F)F)cc2)c1,HDAC7,enzyme activity,inhibitor,fluorescence,10 µM,inhibition,49%
